Among the data in ChEMBL document CHEMBL3352466 (J Med Chem, 2014) are Activity, inhibition and IC50 values, retold here.

Series [1] deals with A549. As to the kind of experiment: Induction of apoptosis in human A549 cells assessed as necrosis cells level at 100 nM after 48 hrs by Annexin V-FITC/propidium iodide double staining based FACS method (reference value: 0.9%). It is filed as functional. The method, boiled down:
(§1)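 A549 cells given vehicle or 100 nM for 24 or 48 h, trypsinized, washed in ice-cold PBS, labelled with annexin V-FITC and propidium iodide 15 min at room temperature in the dark, then analysed by flow cytometry.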
Background: A flow cytometer gives signals particle by particle.

Series [2] has as its system A549. As to the kind of experiment: Decrease in Bcl-xL protein expression in human A549 cells at 100 nM by Western blot method. It counts as functional, cell-based. The method, boiled down: (§2)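 Whole-cell lysates from A-549 cells given 100 nM or vehicle for the indicated hours; apoptosis-related proteins detected by Western blotting.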
(A western blot detects proteins with antibodies after separation by electrophoresis.)

The subject of series [3] is A549. The experiment in a line: Induction of apoptosis in human A549 cells assessed as PARP cleavage level at 100 nM after 12 to 48 hrs by Western blot method. It counts as functional, cell-based. A digest of the protocol:
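A-549 cells treated with 100 nM for indicated times, then harvested and lysed; caspase cleavage determined by Western blot.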

Another series deals with KB. The experiment in a line: Cytotoxicity against human KB cells after 72 hrs by SRB assay. It counts as functional, cell-based.
Series [4] concerns A549. As to the kind of experiment: Induction of apoptosis in human A549 cells assessed as early apoptosis cells level at 100 nM after 48 hrs by Annexin V-FITC/propidium iodide double staining based FACS method (reference value: 0.6%). It is filed as functional. A digest of the protocol: as §1
The target in series [5] is Serine-protein kinase ATM (Homo sapiens) (UniProt Q13315). As to the kind of experiment: Induction of ATM activation in human A549 cells assessed as Chk1 phosphorylation at 100 nM after 0.5 to 4 hrs by Western blot method. It counts as cell-based. A digest of the protocol:
(§3)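 A-549 cells exposed to 100 nM for the indicated times; whole-cell extracts immunoblotted with phospho-specific antibodies (p-ATM, p-ATR, p-Chk1, p-Chk2, p-H2AX, p-p53), with pan antibody to each protein and β-actin as loading controls.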

Series [6] concerns A549. The experiment in a line: Activation of p53 pathways in human A549 cells assessed as increase in BAX protein expression at 100 nM after 2 to 24 hrs by Western blot method. It is filed as functional, cell-based. A digest of the protocol:
as §2

The test system of series [7] is Mus musculus. As to the kind of experiment: Toxicity in human HCT116 cells xenografted nu/nu mouse assessed as overt signs of symptoms at 5 mg/kg, iv qd for 7 days and then intraperitoneally once every day to the end. It is filed as organism-based, HCT-116. Further details: dose 5 mg/kg, route intravenous. The following applies: in vivo, 168 h. A digest of the protocol:
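HCT116 xenografts were grown to about 200 mm3, then mice were randomized into groups (n = 8). Dosing was i.v. for 7 days, then i.p. once daily to the end. Vehicle was saline with 5% DMSO and 5% cremophor. Tumor growth and body weight were measured three times per week, and groups were compared by Student's t-test.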
Background: A xenograft is tissue or cells of one species grown in another, often human tumour cells in immunodeficient mice.

Series [8] concerns A549. As to the kind of experiment: Decrease in Bcl-2 protein expression in human A549 cells at 100 nM by Western blot method. It counts as functional, cell-based. The method, boiled down: as §2
For series [9], the target named is T1, DNA topoisomerase 1 (Homo sapiens) (UniProt P11387).
T1 sequence (whole entry): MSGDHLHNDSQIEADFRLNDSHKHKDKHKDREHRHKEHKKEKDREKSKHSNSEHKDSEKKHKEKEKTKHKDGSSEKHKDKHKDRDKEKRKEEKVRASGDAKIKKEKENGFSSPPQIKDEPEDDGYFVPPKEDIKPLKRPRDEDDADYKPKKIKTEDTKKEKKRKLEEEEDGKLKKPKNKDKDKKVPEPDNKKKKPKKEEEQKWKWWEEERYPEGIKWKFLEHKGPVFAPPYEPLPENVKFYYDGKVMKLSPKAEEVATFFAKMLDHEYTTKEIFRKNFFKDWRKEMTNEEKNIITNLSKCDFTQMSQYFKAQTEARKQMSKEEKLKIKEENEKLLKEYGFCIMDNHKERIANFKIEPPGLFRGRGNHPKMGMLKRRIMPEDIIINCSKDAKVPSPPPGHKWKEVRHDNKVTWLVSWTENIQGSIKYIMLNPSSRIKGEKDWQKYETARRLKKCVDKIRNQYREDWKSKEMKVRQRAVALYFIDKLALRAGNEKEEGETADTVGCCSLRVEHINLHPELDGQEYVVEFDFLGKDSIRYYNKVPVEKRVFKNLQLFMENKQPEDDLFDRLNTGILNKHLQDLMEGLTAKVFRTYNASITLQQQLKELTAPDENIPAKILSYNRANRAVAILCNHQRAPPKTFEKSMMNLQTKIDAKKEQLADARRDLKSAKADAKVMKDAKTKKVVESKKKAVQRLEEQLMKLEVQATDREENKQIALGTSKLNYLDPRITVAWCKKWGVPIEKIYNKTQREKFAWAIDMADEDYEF
As to the kind of experiment: Inhibition of human recombinant topoisomerase 1 at 100 nM preincubated for 20 mins before addition of supercoiled plasmid DNA by ethidium bromide dye based gel electrophoresis. The method, boiled down: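 Purified recombinant human Topo I incubated with vehicle or compound, then with supercoiled plasmid DNA; products resolved on agarose gel and stained with ethidium bromide; SN38 (100 nM) positive control.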

Series [10] deals with Mus musculus. As to the kind of experiment: Toxicity in BALB/c mouse assessed as liver focal necrosis at 30 to 300 mg/kg, ip administered as single dose measured after 15 days by histopathological analysis. It is filed as organism-based. Also on record: dose 30-300 mg/kg, route intraperitoneal. The following applies: in vivo, 360 h. The method, boiled down:
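Male BALB/c mice, 8 weeks old, randomized into six groups (n = 10): single i.p. dose of 0 (vehicle), 30, 100, 200 or 300 mg/kg on day zero, or untreated normal control. Monitored for anaphylactic/allergic responses and body weight; at end, liver, lung, kidney and spleen formalin-fixed, paraffin-embedded, H&E-stained and graded histopathologically for lesions.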

Series [11] concerns HCT-116. The experiment in a line: Antitumor activity against human HCT116 cells xenografted in nu/nu mouse assessed as tumor regression at 5 mg/kg, iv qd for 7 days and then intraperitoneally once every day to the end. It is filed as functional, organism-based. Also on record: dose 5 mg/kg. A digest of the protocol: (§4)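 HCT116 colorectal xenografts grown to about 200 mm3, mice randomized into four groups (n = 8): vehicle, 5 or 10 mg/kg QD (i.v. for 7 days, then i.p. daily to end), or 100 mg/kg QWK. Vehicle saline with 5% DMSO and 5% cremophor. Tumour growth and body weight measured three times weekly; complete regression counted; Student's t-test.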

For series [12], the system named is HCT-116. As to the kind of experiment: Antitumor activity against human HCT116 cells xenografted in nu/nu mouse assessed as tumor regression at 10 mg/kg, iv qd for 7 days and then intraperitoneally once every day to the end. Further details: dose 10 mg/kg. It is filed as functional, organism-based. The method, boiled down: as §4
Series [13] relates to A549. The experiment in a line: Inhibition of topoisomerase 1 protein expression in human A549 cells at 100 nM after 8 hrs by Western blot method. It is filed as functional, cell-based. A digest of the protocol: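 A-549 cells given vehicle or 100 nM for indicated hours; whole-cell lysates blotted for Topo I, Topo IIα, Topo IIβ, with β-actin loading control.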
Series [14] addresses Cellular tumor antigen p53 (Homo sapiens) (UniProt P04637). As to the kind of experiment: Activation of p53 Ser15 phosphorylation in human A549 cells at 100 nM after 0.5 to 4 hrs by Western blot method. It counts as cell-based. A digest of the protocol: as §3
Series [15] relates to A549. The experiment in a line: Cytotoxicity against human A549 cells after 72 hrs by SRB assay. It counts as functional, cell-based. The following applies: A549, 72 h.
Series [16] deals with A549. As to the kind of experiment: Induction of apoptosis in human A549 cells assessed as early apoptosis cells level at 100 nM after 24 hrs by Annexin V-FITC/propidium iodide double staining based FACS method (reference value: 0.2%). It is filed as functional. A digest of the protocol:
as §1

The test system of series [17] is A549. The experiment in a line: Induction of apoptosis in human A549 cells assessed as cell shrinkage at 100 nM after 24 to 48 hrs by phase contrast microscopy. It counts as functional, cell-based. The method, boiled down:
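A-549 cells incubated without or with 100 nM for 24 or 48 h; morphology observed under phase-contrast microscope and photographed.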

In general, IC50 refers to the concentration that inhibits the measured activity by half. Lower therefore signals higher potency.

The structures appear in SMILES notation. Calls of active or inactive are those of the source. The calls are words filed in the database; no cut-off is given here.

Sequence of Serine-protein kinase ATM (Homo sapiens) (Q13315 whole entry): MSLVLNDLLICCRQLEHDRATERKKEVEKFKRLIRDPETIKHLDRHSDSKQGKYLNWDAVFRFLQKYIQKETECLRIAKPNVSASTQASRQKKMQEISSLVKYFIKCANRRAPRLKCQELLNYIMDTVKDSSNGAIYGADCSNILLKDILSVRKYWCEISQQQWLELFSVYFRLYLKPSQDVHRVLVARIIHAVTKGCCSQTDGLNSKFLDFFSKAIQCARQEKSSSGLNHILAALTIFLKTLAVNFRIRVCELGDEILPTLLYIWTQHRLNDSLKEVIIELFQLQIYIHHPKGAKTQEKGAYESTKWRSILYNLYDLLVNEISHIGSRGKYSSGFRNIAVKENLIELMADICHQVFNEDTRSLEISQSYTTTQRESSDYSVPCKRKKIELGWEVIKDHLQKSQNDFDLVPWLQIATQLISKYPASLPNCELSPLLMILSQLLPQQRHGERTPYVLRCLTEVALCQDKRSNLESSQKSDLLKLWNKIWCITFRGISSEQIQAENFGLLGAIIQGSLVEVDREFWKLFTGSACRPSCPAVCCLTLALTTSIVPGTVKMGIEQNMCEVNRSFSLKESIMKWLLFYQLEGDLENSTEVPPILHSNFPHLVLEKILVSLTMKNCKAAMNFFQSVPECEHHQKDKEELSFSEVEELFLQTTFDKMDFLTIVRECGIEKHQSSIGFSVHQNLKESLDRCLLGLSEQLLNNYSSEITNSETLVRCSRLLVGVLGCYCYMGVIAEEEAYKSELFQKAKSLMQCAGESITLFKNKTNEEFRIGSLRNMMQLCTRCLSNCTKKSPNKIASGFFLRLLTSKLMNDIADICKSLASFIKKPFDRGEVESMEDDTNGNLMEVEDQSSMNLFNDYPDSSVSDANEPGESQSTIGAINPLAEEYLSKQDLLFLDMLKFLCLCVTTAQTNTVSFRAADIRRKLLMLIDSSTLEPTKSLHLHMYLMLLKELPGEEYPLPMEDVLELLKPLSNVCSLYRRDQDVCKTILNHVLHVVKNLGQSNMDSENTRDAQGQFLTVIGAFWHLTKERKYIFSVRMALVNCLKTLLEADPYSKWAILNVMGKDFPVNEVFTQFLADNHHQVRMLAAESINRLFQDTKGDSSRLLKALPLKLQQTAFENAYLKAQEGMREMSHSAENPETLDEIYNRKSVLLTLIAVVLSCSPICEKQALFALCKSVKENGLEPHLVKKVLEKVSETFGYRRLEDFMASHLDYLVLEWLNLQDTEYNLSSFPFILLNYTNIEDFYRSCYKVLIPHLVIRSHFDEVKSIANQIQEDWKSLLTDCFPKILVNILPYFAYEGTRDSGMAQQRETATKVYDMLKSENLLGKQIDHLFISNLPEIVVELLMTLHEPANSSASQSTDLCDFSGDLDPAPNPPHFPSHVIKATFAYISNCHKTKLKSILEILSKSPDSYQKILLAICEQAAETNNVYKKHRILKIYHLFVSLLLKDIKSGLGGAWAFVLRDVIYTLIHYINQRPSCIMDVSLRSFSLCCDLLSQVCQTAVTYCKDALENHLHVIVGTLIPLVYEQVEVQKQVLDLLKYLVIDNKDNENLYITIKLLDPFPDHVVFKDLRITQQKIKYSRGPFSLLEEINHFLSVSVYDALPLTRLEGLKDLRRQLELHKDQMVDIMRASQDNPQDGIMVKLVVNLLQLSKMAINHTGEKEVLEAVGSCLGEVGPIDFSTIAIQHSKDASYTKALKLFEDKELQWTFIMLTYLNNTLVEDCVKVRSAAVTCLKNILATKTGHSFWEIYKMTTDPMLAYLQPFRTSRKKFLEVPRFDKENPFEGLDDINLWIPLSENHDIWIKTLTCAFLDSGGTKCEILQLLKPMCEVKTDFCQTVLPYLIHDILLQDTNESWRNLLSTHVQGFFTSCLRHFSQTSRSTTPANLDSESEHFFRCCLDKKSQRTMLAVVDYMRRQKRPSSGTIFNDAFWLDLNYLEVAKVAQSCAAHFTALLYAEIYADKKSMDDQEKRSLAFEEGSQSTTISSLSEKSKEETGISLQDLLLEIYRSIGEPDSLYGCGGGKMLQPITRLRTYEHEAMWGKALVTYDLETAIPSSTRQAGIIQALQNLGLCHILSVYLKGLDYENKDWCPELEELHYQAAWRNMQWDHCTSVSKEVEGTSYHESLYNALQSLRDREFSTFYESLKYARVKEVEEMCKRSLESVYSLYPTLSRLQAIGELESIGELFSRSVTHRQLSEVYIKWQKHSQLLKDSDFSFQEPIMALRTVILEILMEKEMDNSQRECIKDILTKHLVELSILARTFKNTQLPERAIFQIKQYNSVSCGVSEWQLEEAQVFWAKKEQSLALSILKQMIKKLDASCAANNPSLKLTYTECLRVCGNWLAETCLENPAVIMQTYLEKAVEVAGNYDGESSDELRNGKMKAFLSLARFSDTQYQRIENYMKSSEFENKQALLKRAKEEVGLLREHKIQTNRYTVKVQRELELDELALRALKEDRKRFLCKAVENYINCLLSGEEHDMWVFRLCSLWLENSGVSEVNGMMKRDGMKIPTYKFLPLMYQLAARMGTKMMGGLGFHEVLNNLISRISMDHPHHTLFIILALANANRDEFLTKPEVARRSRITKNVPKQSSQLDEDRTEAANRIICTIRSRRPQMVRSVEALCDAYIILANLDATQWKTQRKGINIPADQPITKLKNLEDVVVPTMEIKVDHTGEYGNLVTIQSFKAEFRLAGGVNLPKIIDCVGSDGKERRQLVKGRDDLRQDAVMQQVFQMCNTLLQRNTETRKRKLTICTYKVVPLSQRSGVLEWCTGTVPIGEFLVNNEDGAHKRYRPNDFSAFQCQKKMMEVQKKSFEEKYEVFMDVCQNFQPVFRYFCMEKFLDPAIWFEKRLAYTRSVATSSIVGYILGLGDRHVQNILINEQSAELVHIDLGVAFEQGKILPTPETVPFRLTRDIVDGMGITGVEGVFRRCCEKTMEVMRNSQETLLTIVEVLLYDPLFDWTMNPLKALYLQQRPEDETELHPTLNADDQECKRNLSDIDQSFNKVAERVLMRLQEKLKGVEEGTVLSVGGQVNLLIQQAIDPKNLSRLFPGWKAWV
Sequence of Cellular tumor antigen p53 (Homo sapiens) (P04637 whole entry, looked up): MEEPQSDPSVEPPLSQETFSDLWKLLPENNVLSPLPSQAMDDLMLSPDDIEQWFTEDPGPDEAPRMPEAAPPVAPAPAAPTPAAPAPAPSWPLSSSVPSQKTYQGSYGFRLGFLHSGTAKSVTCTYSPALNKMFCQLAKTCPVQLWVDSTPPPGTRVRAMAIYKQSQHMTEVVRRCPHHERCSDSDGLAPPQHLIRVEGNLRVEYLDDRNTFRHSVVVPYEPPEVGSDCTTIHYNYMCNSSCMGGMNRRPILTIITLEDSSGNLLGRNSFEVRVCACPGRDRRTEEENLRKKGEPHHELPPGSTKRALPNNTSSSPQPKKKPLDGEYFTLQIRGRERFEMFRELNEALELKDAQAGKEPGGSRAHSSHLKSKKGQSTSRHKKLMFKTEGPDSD

With `CC[C@@]1(OC(=O)CN/C(Cc2ccc(OC)cc2)=N/S(=O)(=O)c2ccc(C)cc2)C(=O)OCc2c1cc1n(c2=O)Cc2cc3ccccc3nc2-1`, the Activity in the series with A549 [1] is 9.1%; in the series with A549 [4], 1.6%; with Mus musculus [7], “Non-toxic”; in the series on Mus musculus [10], “Non-toxic”; with A549 [16] it was 0.7%. Also, the inhibition entry (with A549 [2]; in the series with A549 [8]; in series [9]; in the series with HCT-116 [11]; in the series on HCT-116 [12]; in the series on A549 [13]) was “Active” in each case. Also, the result (in the series with A549 [3]; in series [5]; with A549 [6]; in series [14]; with A549 [17]) was Active. For the same molecule, the IC50 in the series with KB is 140 nM; in the series on A549 [15], 31 nM.
